From PubChem
STEP inh = blocks human striatal-enriched tyrosine phosphatase | P54829 | AID 588621 | 0.25% of 360,000 active | inhibition, % at 20 µM | recombinant STEP, OMFP fluorogenic substrate, fluorescence;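 active = inhibition at 20 µM, scaled per plate between control wells, above about 37%, limit read from the data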;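 also: 0% = DMSO with enzyme and substrate and 100% = substrate only without enzyme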
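Material: STEP (striatal-enriched tyrosine phosphatase) enzyme, cell-free; Compound dosing: 20 µM single dose in 1% DMSO; Technique: fluorescence read at 480 nm ex / 540 nm em; Times: reaction 20 min, ambient temperature; Medium: 50 mM Bis-Tris pH 6.0 with 2.5 mM DTT and 0.005% Tween 20; Also added: OMFP at 25 µM.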
CSN deneddyl inh = blocks human CSN-mediated cullin deneddylation; inhibition, % at 12.5 µM; Purified CSN, SCF-Nedd8-OG deneddylation, fluorescence polarization; Q92905; 0.38% of 360,000 active;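 active = pattern-corrected inhibition above about 35%, with an unprinted fluorescence ratio check between 0.5 and 1.5, limit read from the data, passing the limit was not always enough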;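 also: 0% = enzyme with substrate and 100% = substrate without enzyme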
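Material: purified human Csn5 enzyme expressed in HEK293T cells / Medium: Tris buffer pH 7.5, NaCl, DTT, Tween-20, trehalose, ovalbumin / Compound dosing: 12.5 µM single point / Schedule: 90 min incubation of compound, enzyme and substrate at room temperature / Signal: fluorescence polarization of the substrate / Control set: no-enzyme wells high, enzyme-with-substrate wells low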
Scp1 inh = Scp-1 (human) phosphatase inhibition; Recombinant Scp1, phosphopeptide, malachite green phosphate absorbance; inhibition, % at 20 µM; 0.88% of 340,000 active;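 active = inhibition above about 50% at 20 µM, limit read from the data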;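 also: plate controls were DMSO wells with enzyme for no effect and wells lacking enzyme for full effect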
Target sequence (Q9GZU7 76-261 limits assumed): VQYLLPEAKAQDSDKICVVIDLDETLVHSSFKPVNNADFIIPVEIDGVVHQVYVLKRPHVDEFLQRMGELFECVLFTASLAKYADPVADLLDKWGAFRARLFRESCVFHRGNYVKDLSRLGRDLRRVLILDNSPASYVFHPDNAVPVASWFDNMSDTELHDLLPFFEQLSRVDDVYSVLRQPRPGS
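Test system: SCP-1 phosphatase catalytic domain, residues 76-261; measured by: colorimetric phosphate reagent with accelerator and stabiliser, absorbance at 630 nm; timing: enzyme reaction 45 min at room temperature, colour 5 min, stabilisation 30 min; also added: Phosphorylated 17-residue peptide substrate; compound dosing: one concentration, 20 µM, with 1.0% DMSO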
LMPTP inh = LMPTP (human) inhibition. recombinant LMPTP-A, OMFP fluorogenic substrate, fluorescence intensity. inhibition, % at 20 µM. 0.22% of 360,000 active;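 active = compounds that cut the enzyme signal by at least half of the control window in the single-dose screen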;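 also: plate controls were DMSO wells with enzyme plus substrate for no effect and substrate without enzyme for full effect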
Target sequence (P24666 whole entry, looked up): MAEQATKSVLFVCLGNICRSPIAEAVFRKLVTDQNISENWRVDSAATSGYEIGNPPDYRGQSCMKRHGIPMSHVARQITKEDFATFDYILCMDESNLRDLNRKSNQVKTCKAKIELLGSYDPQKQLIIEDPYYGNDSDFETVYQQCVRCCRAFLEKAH
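Test system: LMPTP-A, protein tyrosine phosphatase of low molecular weight; Input: 0.625 nM enzyme; Incubation: 50 min dark incubation at room temperature; Signal: endpoint fluorescence intensity from OMFP dephosphorylation; Read-out basis: % inhibition versus control wells.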
SUMO1 PPI mod = SUMO1-SIM interaction modulation | SUMO1 binding to a labelled peptide, TR-FRET, 1 h | inhibition, % at 20 µM | AID 602429 | P63165 | 0.33% of 360,000 active; in the data active = inhibition above about 37%
Target sequence (P63165 whole entry, looked up): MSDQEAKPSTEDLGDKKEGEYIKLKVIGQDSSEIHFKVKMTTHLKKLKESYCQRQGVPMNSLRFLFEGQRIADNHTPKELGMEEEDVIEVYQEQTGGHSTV
DNMT1 block = DNMT1 (human) enzyme inhibition. P26358. DNMT1 molecular beacon, Hinp1I cleavage, fluorescence. inhibition (reported as % activation of signal), % at 10 µM. 0.83% of 360,000 active; in the data active = inhibition above about 50%
DNMT1 interf DR = beacon fluorescence artifact, dose response counter-screen; IC50, µM; molecular beacon fluorescence, spectral interference counter-screen; 200 tested, under 10 active; shares compounds with DNMT1 block; call rule not given here
DNMT1 inh conf = confirmation of human DNMT1 inhibitors | shares compounds with DNMT1 block | DNMT1 molecular beacon HinP1I cleavage, fluorescence | inhibition, % at 10 µM | 8% of 2,300 active | AID 602385;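 active = average inhibition of at least 30% in the single-concentration confirmation test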
DNMT1 interf = counter-screen for DNMT1 inhibitors: spectral interference; shares compounds with DNMT1 block; DNMT1 molecular beacon spectral interference counterscreen, fluorescence 485/520; activation (fluorescence interference), % at 10 µM; 1% of 2,300 active;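 active = activation of at least 30% at 10 µM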;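 also: DNMT1 catalytic domain with a HinP1I cleavage step and a FAM/dabcyl DNA beacon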
Active calls of the source: *. In the library only some 1.9% were active in any assay of this set; here they are far more common.

Cc1cc(NC(=O)CCCn2ccc([N+](=O)[O-])n2)n(Cc2ccc(F)cc2)n1 was read as STEP inh 1.0, CSN deneddyl inh -5.9, Scp1 inh -4.7, LMPTP inh -1.9, SUMO1 PPI mod -1.6 and DNMT1 block -5.8.
Screening COc1ccccc1N1CCN(C(=O)c2ccc3c(=O)n(Cc4ccc5c(c4)OCO5)c(=O)[nH]c3c2)CC1 returned STEP inh -1.3, CSN deneddyl inh 5.0, Scp1 inh 1.1, LMPTP inh 0.7, SUMO1 PPI mod 3.5 and DNMT1 block -2.8.
For COC(=O)c1ccccc1C(=O)N1CCCC(CNC(=O)c2ccc(F)cc2)C1 (stereo not drawn) the results were STEP inh -3.0, CSN deneddyl inh -2.4, Scp1 inh -9.6, LMPTP inh -1.7, SUMO1 PPI mod -2.0 and DNMT1 block 3.2.
For Cc1cccc(NC(=O)c2cc3c(=O)n4ccccc4nc3n(CC(C)C)c2=N)c1 the results were STEP inh 1.0, CSN deneddyl inh 4.1, Scp1 inh 9.2, LMPTP inh 1.1, SUMO1 PPI mod -1.3, DNMT1 block 62.1*, DNMT1 inh conf 0.6 and DNMT1 interf 2.3.
`COc1cc(/C=C/c2ccc(O)cc2)cc(OC)c1` gave STEP inh -3.0, CSN deneddyl inh 0.1, Scp1 inh 1.4, LMPTP inh 2.5, SUMO1 PPI mod 4.1 and DNMT1 block -34.1.
For CCO[C@@H]1OC(C(N)=O)=C[C@H](c2ccc(C(F)(F)F)cc2)[C@H]1CCCO the results were STEP inh -4.1, CSN deneddyl inh -4.4, Scp1 inh -2.7, LMPTP inh -1.8, SUMO1 PPI mod -0.6, DNMT1 block 70.8*, DNMT1 inh conf 0.7 and DNMT1 interf 0.5.
For CCNC(=O)N(C)c1c(CC)nc2ccc(C(=O)N3CCN(S(=O)(=O)CC)CC3)cn12 the results were STEP inh -1.6, CSN deneddyl inh -0.2, LMPTP inh -2.5, SUMO1 PPI mod -5.1, DNMT1 block 52.8*, DNMT1 inh conf 6.6 and DNMT1 interf 4.1.
`N=C1C(c2nc(-c3ccc(Br)cc3)cs2)=C(O)CN1NC(=O)c1ccc([N+](=O)[O-])cc1` gave STEP inh 4.8, CSN deneddyl inh -0.9, Scp1 inh -3.2, LMPTP inh 24.7, SUMO1 PPI mod -4.2, DNMT1 block 56.1*, DNMT1 inh conf 3.8 and DNMT1 interf -2.7.
For COc1ccc2nc(N3C(=O)/C(=C/c4ccc(Cl)cc4)NC3=S)sc2c1 the results were STEP inh 10.8, CSN deneddyl inh 17.6, Scp1 inh 0.6, LMPTP inh 27.4, SUMO1 PPI mod 28.7, DNMT1 block 99.8*, DNMT1 inh conf 1.1 and DNMT1 interf -3.7.
For CC(=O)Nc1sc2c(c1C#N)CCN(Cc1ccccc1)C2 the results were STEP inh 3.1, CSN deneddyl inh 0.0, Scp1 inh -4.8, LMPTP inh -1.6, SUMO1 PPI mod 4.2 and DNMT1 block 1.0.
Screening Cc1cccc(NC(=S)N(CCCN2CCOCC2)C(C)c2cc3ccccc3o2)c1C (stereo not drawn) returned STEP inh 2.8, CSN deneddyl inh -0.5, Scp1 inh -5.6, LMPTP inh -2.4, SUMO1 PPI mod 2.1, DNMT1 block 54.2*, DNMT1 inh conf 0.8 and DNMT1 interf -0.7.
COc1cccc(CNC(=O)Cc2ccc(Br)cc2)c1 was read as STEP inh -1.9, CSN deneddyl inh 1.4, Scp1 inh -0.2, LMPTP inh -0.3, SUMO1 PPI mod 7.2, DNMT1 block 69.7*, DNMT1 inh conf 1.9 and DNMT1 interf 2.1.
Screening Cc1ccc(/C=C/C(=O)OCC(=O)Nc2cccc(S(=O)(=O)N(C)C)c2)o1 returned STEP inh -1.1, CSN deneddyl inh -7.4, Scp1 inh -5.3, LMPTP inh 0.6, SUMO1 PPI mod -12.2 and DNMT1 block -2.4.
For Cc1cc(OC(=O)c2ccc(C)c(C)c2)c([N+](=O)[O-])c(=O)[nH]1 the results were STEP inh -1.8, CSN deneddyl inh -0.6, Scp1 inh -11.3, LMPTP inh -1.3, SUMO1 PPI mod -1.7 and DNMT1 block 2.4.
For O=C(COC(=O)c1cc(=O)[nH]c2ccccc12)NCc1ccccc1 the results were STEP inh -3.8, CSN deneddyl inh 1.7, Scp1 inh -4.6, LMPTP inh -1.7, SUMO1 PPI mod -14.2 and DNMT1 block 6.0.
O=c1cc(CN2CCN(c3ccc(F)cc3)CC2)c2cc3c(cc2o1)CCCC3 was read as STEP inh 2.4, CSN deneddyl inh 5.8, Scp1 inh 2.2, LMPTP inh 1.6, SUMO1 PPI mod -0.7, DNMT1 block 63.5*, DNMT1 inh conf 2.5 and DNMT1 interf 0.7.
`COCCCn1c(=N)c(C(N)=S)cc2c(=O)n3cccc(C)c3nc21` gave STEP inh 6.8, CSN deneddyl inh -2.2, Scp1 inh -9.0, LMPTP inh 6.3, SUMO1 PPI mod 22.2, DNMT1 block 54.0*, DNMT1 inh conf 3.7 and DNMT1 interf 0.7.
`O=C(COc1cccc(Br)c1)NN=C1c2ccccc2-c2ccccc21` gave STEP inh 0.2, CSN deneddyl inh 5.6, Scp1 inh -33.6, LMPTP inh 1.7, SUMO1 PPI mod -5.2, DNMT1 block 53.7*, DNMT1 inh conf 0.0 and DNMT1 interf -4.8.
For COc1ccc(NC(=O)CC2C(=O)N(c3ccc(OC)cc3)C(=O)N2Cc2ccc(OC)c(OC)c2)cc1 (stereo not drawn) the results were STEP inh 0.9, CSN deneddyl inh 4.4, Scp1 inh -5.5, LMPTP inh -0.9, SUMO1 PPI mod 3.3 and DNMT1 block 0.0.
Screening CCC1(CC)C(=O)Nc2ccccc21 returned STEP inh -2.3, CSN deneddyl inh -3.0, Scp1 inh -4.0, LMPTP inh 0.6, SUMO1 PPI mod 2.5, DNMT1 block 74.7*, DNMT1 inh conf 1.1 and DNMT1 interf -0.3.
Screening COc1ccc(C(=O)CSc2nnc(-c3ccco3)c(-c3ccco3)n2)cc1 returned STEP inh 4.9, CSN deneddyl inh 36.0, Scp1 inh 87.0*, LMPTP inh 33.2, SUMO1 PPI mod 16.1, DNMT1 block 75.7*, DNMT1 inh conf 4.0 and DNMT1 interf 4.3.
For COc1ccc(NC(=S)Nc2ccc3nc(C)c(C)nc3c2)cc1 the results were STEP inh -1.1, CSN deneddyl inh 2.4, Scp1 inh -2.2, LMPTP inh 2.2, SUMO1 PPI mod -5.6 and DNMT1 block -1.6.
